Compounds with a hit are over-represented: about 4% of the library has one in this group of screens.
GPR7 antag – human neuropeptides B/W receptor 1 antagonism. P48145. GPR7-expressing cells, fluorescence antagonist assay. inhibition, % at 4.4 µM. 290,000 tested, 1.1% active. AID 1861; in the data active = inhibition above about 16%, passing the limit was not always enough;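 also: cells stimulated with the agonist NPW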
Target sequence (P48145 whole entry, looked up): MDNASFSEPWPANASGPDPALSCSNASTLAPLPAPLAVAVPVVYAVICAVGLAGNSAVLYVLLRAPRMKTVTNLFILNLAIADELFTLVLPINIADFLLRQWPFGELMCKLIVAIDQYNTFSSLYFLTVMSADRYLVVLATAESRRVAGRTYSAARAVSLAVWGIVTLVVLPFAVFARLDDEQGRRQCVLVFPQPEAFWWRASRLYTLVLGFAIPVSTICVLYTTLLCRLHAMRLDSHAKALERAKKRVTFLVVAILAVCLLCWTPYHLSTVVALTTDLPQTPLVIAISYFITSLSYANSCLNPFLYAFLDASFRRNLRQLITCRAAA
TAAR1 agonist – human TAAR1 agonism | Q96RJ0 | 360,000 tested, 0.99% active | CHO RD-HGA16 TAAR1, Fluo-8 calcium fluorescence; vehicle wells 0%, saturating PEA agonist 100% | activation, % at 3 µM | AID 624467;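 active = activation above the mean activation of all test compounds in the run plus 3 SD, cut at about 38% in these data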
Target sequence (Q96RJ0 whole entry, looked up): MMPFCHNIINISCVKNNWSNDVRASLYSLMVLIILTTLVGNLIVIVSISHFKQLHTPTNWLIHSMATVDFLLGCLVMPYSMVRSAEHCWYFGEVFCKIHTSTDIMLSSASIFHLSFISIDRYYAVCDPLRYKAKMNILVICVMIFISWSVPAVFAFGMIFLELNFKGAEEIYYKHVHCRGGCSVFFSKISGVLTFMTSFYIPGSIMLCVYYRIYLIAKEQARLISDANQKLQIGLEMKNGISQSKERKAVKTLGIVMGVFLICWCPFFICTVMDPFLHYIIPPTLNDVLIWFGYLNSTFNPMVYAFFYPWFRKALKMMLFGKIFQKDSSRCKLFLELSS
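Test system: RD-HGA16 (CHO) cells co-expressing Gα16 and hTAAR1 | Doses: Single dose, 3 µM | Schedule: 17-24 h seeding, 75 min 37 °C dye, 30 min RT | Evaluation: % activation from peak over basal fluorescence ratio, DMSO-to-PEA scaled | Technique: Kinetic Fluo-8 calcium fluorescence | Benchmarks: Low control DMSO, high control PEA (EC100)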
MPTP block – blocks calcium-induced mitochondrial swelling; 360,000 tested, 1.4% active; inhibition, % at 10 µM; isolated mouse mitochondria, Ca2+ swelling absorbance, 30 min;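 active = inhibition of 50% or more, scaled per plate between neutral and stimulator controls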
TAAR1 antagonist – antagonists of human TAAR1; inhibition, % at 3 µM; CHO RD-HGA16 TAAR1, Fluo-8 calcium fluorescence, antagonist; 360,000 tested, 1.5% active; Q96RJ0;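 active = inhibition above a per-plate cutoff, the mean inhibition of test compounds on that plate plus 3 SD, cut at about 49% in these data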
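test system = CHO RD-HGA16 cells bearing hTAAR1 | replication = singlicate | controls = DMSO-only wells and EC80 β-PEA-stimulated wells | reagent = EC80 β-phenethylamine stimulus | read-out basis = percent inhibition of PEA-evoked calcium signal, max/basal emission ratio | schedule = seeding 17-24 h prior, 75-min 37 °C, 30-min RT dye loading | signal = kinetic Fluo-8 calcium fluorescence measurement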
DAGLB inhibitor – diacylglycerol lipase beta (human) inhibition | HEK293T DAGLB membrane lysate, EnzChek fluorogenic substrate | inhibition, % at 5.17 µM | 340,000 tested, 0.059% active | AID 504411; in the data active = inhibition above about 34%
A number is an active result; - = inactive; . = no result shown.

SMILES	GPR7 antag	TAAR1 agonist	MPTP block	TAAR1 antagonist	DAGLB inhibitor
Cc1cccc(NC2=NC(C)(C)N=C(N)N2)c1	-	-	-	-	-
CCOC(=O)c1cc2occc2n1Cc1c(F)cccc1Cl	-	-	-	-	-
Cc1nn(-c2ccccc2)nc1C(=O)Nc1cccc(C(=O)NC2CC2)c1	.	-	-	59.9	-
COc1cccc(-c2cnc3c(NC(C)=O)cc(-c4ccccc4OC)cn23)c1	.	-	-	57	.
Cc1ccc(C(Nc2ccccc2)c2ccc3ccc(C)nc3c2O)c(C)c1 (centres undefined)	.	-	.	-	.
CCOC(=O)C1CCCN(C(=S)Nc2ccc(Nc3ccccc3)cc2)C1 (centres undefined)	-	44	-	-	-
CCN1C(=O)c2ccccc2Sc2ccc(C(=O)NCCCN3CCOCC3)cc21	-	-	-	-	-
COc1ccc2cc(C3=CC(=O)CCC3)ccc2c1	.	-	-	-	-
COC(=O)C1=C(C)N(Cc2ccccc2C(F)(F)F)C(=NCc2ccccc2)NC1c1ccc(F)cc1 (centres undefined)	.	-	.	-	.
CC(=O)Nc1nc(C)cs1	-	-	-	-	-
COc1cc(OC)cc(N(C(=O)CNC(=O)c2ccco2)C(C(=O)NCC2CCCO2)c2ccccc2)c1 (centres undefined)	-	-	-	52	-
Cc1cc(C(=O)N/N=C/c2ccc(OC(=O)c3ccccc3Br)cc2)n[nH]1	-	-	-	54.0	-
COc1ccc(CC(N)c2csc(NC(=O)C(c3ccccc3)c3ccccc3)n2)cc1 (centres undefined)	.	47	-	-	.
CCN(Cc1ccccc1)C(=O)Nc1c(Cl)cccc1Cl	.	-	.	-	.
NC(=O)NOCc1cccc(Cl)c1	-	-	-	-	-
CCCS(=O)(=O)c1nc(S(=O)(=O)c2ccc(C)cc2)c(N2CCC(C)CC2)s1	-	-	-	-	-
CCCCC(=O)N(C)c1c(CC)nc2c(OCC(=O)c3ccc(Cl)cc3Cl)cccn12	.	-	-	-	.
COc1ccc2c(c1)[nH]c1c(=O)n(Cc3ccco3)cnc12	-	47	-	-	-
C[C@@H](O)CNC(=O)c1[nH]cnc1C(=O)Nc1ccc(CNC(=O)OC(C)(C)C)cc1	.	-	-	49	-
COc1cc(-c2cc(C(=O)Nc3cc(S(=O)(=O)N4CCOCC4)ccc3C)c3ccccc3n2)cc(OC)c1OC	.	-	-	49	-
O=C(OCc1ccccc1)N1CCC2CC1c1ccc(-c3cccc(F)c3)cc12 (centres undefined)	.	-	-	-	.
COCCCNc1ccn2nc(-c3cccc(OCc4ccccc4)c3)cc2n1	.	-	-	-	.
OC[C@@H]1CN(Cc2ccccc2)C[C@H](n2cnc3c(N4CCN(c5ccccc5)CC4)ncnc32)O1	.	-	-	-	.
CCCNC(=O)C1(C)CCN(C(=O)c2ccc(C)c(F)c2)C1 (centres undefined)	.	-	-	-	.
COc1ccc(OC)c(S(=O)(=O)Nc2ccccc2SC)c1	13.9	-	-	-	-
SMILES	GPR7 antag	TAAR1 agonist	MPTP block	TAAR1 antagonist	DAGLB inhibitor
Cc1ccccc1SCC(=O)OCC(=O)Nc1sccc1C(N)=O	-	-	-	49	-
COc1ccccc1CN1CC(C(=O)NCCN(C)CCc2ccccc2)CCC1=O (centres undefined)	-	38.8	-	-	-
NC(Cc1ccc(Cl)cc1)c1csc(NC(=O)Nc2ccccc2-c2ccccc2)n1 (centres undefined)	.	-	-	-	.
CC(=O)c1c(C)[nH]c(C(=O)CSc2nnc(-c3ccccc3)o2)c1C	-	-	-	56.4	-
O=C(NC1(Cc2ccccc2)CCN(Cc2ccc(-c3ccccc3)cc2)C1=O)c1ccccc1 (centres undefined)	.	-	-	62.1	-
CN(C)C(=O)c1ccc(Nc2nc(-c3cccs3)nc3ccccc23)cc1	-	-	-	50.9	-
O=C(NCC1CCCCC1)c1cc(S(=O)(=O)N2CCOCC2)ccc1F	.	39.3	-	-	-
COCCN1CCCc2nc(-c3ccc(F)cc3)ccc21	.	-	.	-	.
Nc1nc(Nc2ccccc2F)sc1C(=O)c1ccccc1	-	48	-	-	-
CN(C)c1ccc(NC(=O)Nc2ccc3snnc3c2)cc1	-	-	-	57.9	-
COc1cccc(Nc2nc(C(N)CC(C)C)cs2)n1 (centres undefined)	.	42	-	-	.
CCN(CC)C(=O)C1=C(C)N(Cc2ccc(OC)cc2)C(=O)C(CC(=O)NCCN2CCOCC2)C1 (centres undefined)	.	-	-	-	-
O=C1CC2(CCN(C(=O)c3cccc(Br)c3)CC2)Oc2ccccc21	.	-	-	-	-
C[C@@H]1CN([C@@H](C)CO)C(=O)c2cc(Br)cnc2O[C@@H]1CN(C)C(=O)c1ccc(F)cc1	.	-	.	-	.
COc1ccc(NC(=O)c2cccc(N3C(=O)C4C5C=CC(C6CC56)C4C3=O)c2)c(OC)c1 (centres undefined)	-	-	-	-	-
COc1cccc(Nc2nc(C(N)CCc3ccccc3)cs2)n1 (centres undefined)	.	45	-	-	.
CCOc1cccc(NC(=O)c2ccc(S(=O)(=O)N(C)C)cc2)c1	-	-	-	-	-
COc1cc(-c2cc(C(=O)Nc3cc(S(=O)(=O)N4CCOCC4)ccc3O)c3ccccc3n2)cc(OC)c1OC	.	-	-	51	-
C=CCC[C@H](Cc1ccc(F)cc1)C(=O)OC[C@@H](Cc1c[nH]c2ccccc12)NC(=O)[C@H](CC=C)CC(=O)N(CCO)Cc1ccccc1	.	-	-	65	-
ClC(Cl)(Cl)c1nc2ccccc2n2nncc12	-	-	-	-	-
COc1ccccc1N1CCN(C(=O)c2cc3sccc3n2C)CC1	-	-	-	-	-
CCN(C[C@H]1N[C@@](C)(C(=O)OC)[C@H]2C(=O)N(Cc3ccccc3)C(=O)[C@@H]12)C(=O)c1ccc(C(C)(C)C)cc1	.	-	-	51.4	-
COc1cc(/C=N/NC(=O)c2cccc(NC(=O)c3ccccc3Cl)c2)ccc1O	-	-	-	52.6	-
O=C1COc2ccc(C(=O)COC(=O)c3ccc(F)cc3Cl)cc2N1	.	-	-	57.1	-
COc1ccc(-c2ccc3c(c2)S(=O)(=O)c2cccc(C(=O)N4CCN(C5CCCCC5)CC4)c2C3=O)cc1OC	.	-	-	51.6	-
C[C@@H]1CN([C@@H](C)CO)C(=O)CCCn2cc(nn2)CO[C@H]1CN(C)C(=O)Oc1ccccc1	.	-	-	-	-
CC(NC(=O)COC(=O)Cc1ccc(Cl)cc1)c1ccccc1 (centres undefined)	.	-	-	-	-
COc1ccccc1NC(=O)Nc1nc(CC(=O)Nc2ccc(OC)c(OC)c2)cs1	.	-	-	49.3	-
COC(=O)c1cnc(Nc2nc(C(N)Cc3ccc(OC)cc3)cs2)nc1C(F)(F)F (centres undefined)	.	45	-	-	.
CCOC(=O)C1(C)CCCN(C(=O)c2ccc(-c3ccccc3)cc2)C1 (centres undefined)	.	-	-	-	.

High-throughput results: PubChem, several laboratories
